# Data from ChEMBL document CHEMBL5705888, “Substrate specificity and inhibitors of LRRK2, a protein kinase mutated in Parkinson's disease” (Biochem J, 2009).
# Legend:
# [1] = biological target: Serine/threonine-protein kinase PAK 5 (Homo sapiens) (UniProt Q9P286); test: Inhibition of PAK5 (unknown origin) at 10 uM incubated for 30 mins in presence of [gamma-33P]ATP by multidrop micro reagent based assay relative to control; values are per cent of control
# [2] = biological target: Proto-oncogene tyrosine-protein kinase Src (Homo sapiens) (UniProt P12931); test: Inhibition of Src (unknown origin) at 10 uM incubated for 30 mins in presence of [gamma-33P]ATP by multidrop micro reagent based assay relative to control; values are per cent of control
# Sequence of Proto-oncogene tyrosine-protein kinase Src (Homo sapiens) (P12931 2-536 limits assumed): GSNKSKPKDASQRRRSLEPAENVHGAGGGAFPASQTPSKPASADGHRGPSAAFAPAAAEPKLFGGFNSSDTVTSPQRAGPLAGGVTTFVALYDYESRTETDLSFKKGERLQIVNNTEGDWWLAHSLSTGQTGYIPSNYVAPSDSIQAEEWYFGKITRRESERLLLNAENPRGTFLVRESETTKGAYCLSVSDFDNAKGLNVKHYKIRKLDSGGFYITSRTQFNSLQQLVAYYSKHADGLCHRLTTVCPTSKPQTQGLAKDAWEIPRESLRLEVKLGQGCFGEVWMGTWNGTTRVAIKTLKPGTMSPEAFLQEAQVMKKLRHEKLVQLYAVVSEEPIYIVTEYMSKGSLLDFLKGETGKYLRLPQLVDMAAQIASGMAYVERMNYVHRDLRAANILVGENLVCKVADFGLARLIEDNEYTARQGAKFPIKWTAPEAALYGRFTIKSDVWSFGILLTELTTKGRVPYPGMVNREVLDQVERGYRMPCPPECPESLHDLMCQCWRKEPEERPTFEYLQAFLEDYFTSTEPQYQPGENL
# [3] = biological target: Insulin receptor-related protein (Homo sapiens) (UniProt P14616); test: Inhibition of IRR (unknown origin) at 10 uM incubated for 30 mins in presence of [gamma-33P]ATP by multidrop micro reagent based assay relative to control
# Sequence of Insulin receptor-related protein (Homo sapiens) (P14616 27-742 limits assumed): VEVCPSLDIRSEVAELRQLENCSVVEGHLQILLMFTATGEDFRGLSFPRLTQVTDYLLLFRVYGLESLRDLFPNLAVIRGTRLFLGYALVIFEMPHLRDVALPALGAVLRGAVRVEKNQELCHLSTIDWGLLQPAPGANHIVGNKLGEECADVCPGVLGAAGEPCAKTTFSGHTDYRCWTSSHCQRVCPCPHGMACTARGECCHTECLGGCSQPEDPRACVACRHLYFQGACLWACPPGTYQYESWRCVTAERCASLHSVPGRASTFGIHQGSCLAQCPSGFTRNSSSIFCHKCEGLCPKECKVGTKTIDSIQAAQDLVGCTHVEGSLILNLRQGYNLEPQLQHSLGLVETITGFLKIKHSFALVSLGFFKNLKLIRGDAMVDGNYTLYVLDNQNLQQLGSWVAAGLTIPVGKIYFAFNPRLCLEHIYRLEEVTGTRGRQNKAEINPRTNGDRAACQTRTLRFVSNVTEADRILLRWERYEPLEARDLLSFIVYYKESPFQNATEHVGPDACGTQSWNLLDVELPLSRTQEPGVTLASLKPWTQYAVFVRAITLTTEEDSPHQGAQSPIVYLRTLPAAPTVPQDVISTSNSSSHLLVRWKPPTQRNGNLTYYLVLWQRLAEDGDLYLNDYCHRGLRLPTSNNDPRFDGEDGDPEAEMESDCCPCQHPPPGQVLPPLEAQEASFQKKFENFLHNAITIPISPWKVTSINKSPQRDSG
# Sequence of Insulin receptor-related protein (Homo sapiens) (P14616 747-1297 limits assumed): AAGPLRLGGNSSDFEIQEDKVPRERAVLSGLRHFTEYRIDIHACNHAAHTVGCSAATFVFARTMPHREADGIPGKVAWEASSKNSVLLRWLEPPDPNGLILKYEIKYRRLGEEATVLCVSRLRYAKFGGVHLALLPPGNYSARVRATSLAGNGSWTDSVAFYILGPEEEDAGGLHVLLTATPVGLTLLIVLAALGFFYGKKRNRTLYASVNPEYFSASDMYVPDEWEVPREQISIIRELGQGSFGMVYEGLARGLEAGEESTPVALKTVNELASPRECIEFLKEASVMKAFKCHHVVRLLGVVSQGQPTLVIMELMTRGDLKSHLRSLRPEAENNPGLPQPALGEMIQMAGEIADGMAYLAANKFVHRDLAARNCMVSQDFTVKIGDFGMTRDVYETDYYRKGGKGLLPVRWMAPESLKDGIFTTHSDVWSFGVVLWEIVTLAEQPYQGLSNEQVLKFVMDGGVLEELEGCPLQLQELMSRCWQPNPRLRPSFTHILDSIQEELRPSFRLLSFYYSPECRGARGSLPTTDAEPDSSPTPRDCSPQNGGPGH
# [4] = biological target: Aurora kinase B (Homo sapiens) (UniProt Q96GD4); test: Inhibition of Aurora B kinase (unknown origin) at 10 uM incubated for 30 mins in presence of [gamma-33P]ATP by multidrop micro reagent based assay relative to control; values are per cent of control
# Sequence of Aurora kinase B (Homo sapiens) (Q96GD4 whole entry): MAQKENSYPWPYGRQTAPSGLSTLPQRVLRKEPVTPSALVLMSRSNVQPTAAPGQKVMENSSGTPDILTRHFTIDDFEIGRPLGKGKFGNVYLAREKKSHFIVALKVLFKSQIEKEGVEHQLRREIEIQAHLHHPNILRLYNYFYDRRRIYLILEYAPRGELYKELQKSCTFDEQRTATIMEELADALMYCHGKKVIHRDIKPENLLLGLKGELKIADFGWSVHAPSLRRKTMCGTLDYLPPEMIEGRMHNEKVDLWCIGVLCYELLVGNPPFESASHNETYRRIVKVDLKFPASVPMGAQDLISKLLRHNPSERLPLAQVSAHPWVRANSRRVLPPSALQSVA
# [5] = biological target: Myosin light chain kinase, smooth muscle (Homo sapiens) (UniProt Q15746); test: Inhibition of SmMLCK (unknown origin) at 10 uM incubated for 30 mins in presence of [gamma-33P]ATP by multidrop micro reagent based assay relative to control; values are per cent of control
# [6] = biological target: T1, Dual specificity protein kinase TTK (Homo sapiens) (UniProt P33981); test: Inhibition of TTK (unknown origin) at 10 uM incubated for 30 mins in presence of [gamma-33P]ATP by multidrop micro reagent based assay relative to control
# T1 sequence (whole entry): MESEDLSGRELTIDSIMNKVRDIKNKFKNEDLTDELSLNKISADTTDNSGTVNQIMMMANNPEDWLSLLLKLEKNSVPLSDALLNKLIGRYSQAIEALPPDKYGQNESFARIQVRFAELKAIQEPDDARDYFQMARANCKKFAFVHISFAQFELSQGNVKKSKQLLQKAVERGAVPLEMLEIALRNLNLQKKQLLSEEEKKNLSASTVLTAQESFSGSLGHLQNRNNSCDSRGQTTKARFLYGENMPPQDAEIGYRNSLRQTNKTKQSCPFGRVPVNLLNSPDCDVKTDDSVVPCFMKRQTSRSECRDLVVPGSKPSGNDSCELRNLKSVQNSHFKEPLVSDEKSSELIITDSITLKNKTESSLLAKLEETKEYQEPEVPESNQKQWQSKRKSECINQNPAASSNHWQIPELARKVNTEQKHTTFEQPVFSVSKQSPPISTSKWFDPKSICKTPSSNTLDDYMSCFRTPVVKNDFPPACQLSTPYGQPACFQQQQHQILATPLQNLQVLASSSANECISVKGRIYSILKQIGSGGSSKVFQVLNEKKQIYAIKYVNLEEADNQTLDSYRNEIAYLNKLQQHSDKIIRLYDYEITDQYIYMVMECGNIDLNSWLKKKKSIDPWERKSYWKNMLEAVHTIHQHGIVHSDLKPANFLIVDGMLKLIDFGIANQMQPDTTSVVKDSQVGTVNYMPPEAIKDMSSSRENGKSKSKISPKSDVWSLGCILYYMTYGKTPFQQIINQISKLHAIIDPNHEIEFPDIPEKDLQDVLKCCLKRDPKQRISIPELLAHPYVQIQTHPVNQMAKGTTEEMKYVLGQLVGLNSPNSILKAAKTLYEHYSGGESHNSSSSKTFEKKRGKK
# In short: (§1)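 Single-concentration screen across a panel of 85 protein kinases. Activity is expressed as a percentage of control incubations run without inhibitor.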
# [7] = biological target: Receptor tyrosine-protein kinase erbB-4 (Homo sapiens) (UniProt Q15303); test: Inhibition of HER4 (unknown origin) at 1 uM incubated for 30 mins in presence of [gamma-33P]ATP by multidrop micro reagent based assay relative to control; values are per cent of control
# Sequence of Receptor tyrosine-protein kinase erbB-4 (Homo sapiens) (Q15303 whole entry): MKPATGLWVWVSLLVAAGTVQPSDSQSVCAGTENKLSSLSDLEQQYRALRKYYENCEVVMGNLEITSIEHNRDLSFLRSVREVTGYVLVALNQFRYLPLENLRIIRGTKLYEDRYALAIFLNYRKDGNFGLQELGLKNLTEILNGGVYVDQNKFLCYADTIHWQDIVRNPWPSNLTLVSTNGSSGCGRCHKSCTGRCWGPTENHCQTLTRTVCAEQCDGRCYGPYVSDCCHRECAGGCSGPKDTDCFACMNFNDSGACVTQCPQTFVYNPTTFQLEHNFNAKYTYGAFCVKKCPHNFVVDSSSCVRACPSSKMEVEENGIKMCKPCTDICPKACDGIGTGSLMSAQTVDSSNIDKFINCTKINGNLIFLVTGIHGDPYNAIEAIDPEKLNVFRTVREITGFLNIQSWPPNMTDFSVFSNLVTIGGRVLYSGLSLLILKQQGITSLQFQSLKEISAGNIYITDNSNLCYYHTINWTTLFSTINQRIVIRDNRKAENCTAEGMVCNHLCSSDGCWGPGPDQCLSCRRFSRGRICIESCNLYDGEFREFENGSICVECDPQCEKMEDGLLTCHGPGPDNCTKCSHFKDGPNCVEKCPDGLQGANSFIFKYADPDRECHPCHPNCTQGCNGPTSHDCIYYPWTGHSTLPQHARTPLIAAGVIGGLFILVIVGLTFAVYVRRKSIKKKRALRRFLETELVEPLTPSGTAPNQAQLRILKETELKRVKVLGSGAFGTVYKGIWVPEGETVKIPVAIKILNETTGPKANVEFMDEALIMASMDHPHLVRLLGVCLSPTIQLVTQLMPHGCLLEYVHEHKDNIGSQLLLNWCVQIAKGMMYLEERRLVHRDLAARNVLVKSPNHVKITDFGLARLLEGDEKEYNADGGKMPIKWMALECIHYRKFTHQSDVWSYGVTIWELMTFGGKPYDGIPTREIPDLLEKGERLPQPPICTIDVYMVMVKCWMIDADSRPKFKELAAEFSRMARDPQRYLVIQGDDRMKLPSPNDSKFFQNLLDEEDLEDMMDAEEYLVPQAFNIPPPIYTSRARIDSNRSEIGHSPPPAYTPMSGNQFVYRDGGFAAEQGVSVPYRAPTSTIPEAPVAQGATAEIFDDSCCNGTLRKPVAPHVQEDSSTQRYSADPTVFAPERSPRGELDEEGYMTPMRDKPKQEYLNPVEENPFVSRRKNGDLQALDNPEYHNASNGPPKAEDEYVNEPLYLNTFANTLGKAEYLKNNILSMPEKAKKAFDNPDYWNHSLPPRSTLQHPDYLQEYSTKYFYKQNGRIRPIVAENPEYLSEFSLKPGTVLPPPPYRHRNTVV
# [8] = biological target: T2, NUAK family SNF1-like kinase 1 (Homo sapiens) (UniProt O60285); test: Inhibition of NUAK1 (unknown origin) at 1 uM incubated for 30 mins in presence of [gamma-33P]ATP by multidrop micro reagent based assay relative to control
# T2 sequence (whole entry): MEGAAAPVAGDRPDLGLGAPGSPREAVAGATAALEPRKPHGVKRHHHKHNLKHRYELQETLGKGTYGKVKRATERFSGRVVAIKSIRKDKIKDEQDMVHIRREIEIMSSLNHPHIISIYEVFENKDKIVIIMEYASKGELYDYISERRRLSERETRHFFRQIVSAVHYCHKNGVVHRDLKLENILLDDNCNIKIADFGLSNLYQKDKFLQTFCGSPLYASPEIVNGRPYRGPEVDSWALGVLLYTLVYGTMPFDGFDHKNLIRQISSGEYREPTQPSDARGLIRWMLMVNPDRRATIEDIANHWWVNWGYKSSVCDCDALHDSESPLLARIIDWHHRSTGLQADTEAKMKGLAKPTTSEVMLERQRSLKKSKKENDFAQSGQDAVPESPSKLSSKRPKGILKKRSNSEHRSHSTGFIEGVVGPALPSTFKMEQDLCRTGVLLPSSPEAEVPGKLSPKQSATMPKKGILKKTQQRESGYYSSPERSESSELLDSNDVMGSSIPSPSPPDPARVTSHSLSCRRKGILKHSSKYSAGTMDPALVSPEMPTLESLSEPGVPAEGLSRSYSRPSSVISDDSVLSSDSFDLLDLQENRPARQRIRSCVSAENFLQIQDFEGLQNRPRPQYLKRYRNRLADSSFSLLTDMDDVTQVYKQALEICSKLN
# In short: as §1
# [9] = biological target: T1, Dual specificity protein kinase TTK (Homo sapiens); test: Inhibition of TTK (unknown origin) at 1 uM incubated for 30 mins in presence of [gamma-33P]ATP by multidrop micro reagent based assay relative to control; values are per cent of control
# [10] = biological target: Serine/threonine-protein kinase pim-1 (Homo sapiens) (UniProt P11309); test: Inhibition of PIM1 (unknown origin) at 1 uM incubated for 30 mins in presence of [gamma-33P]ATP by multidrop micro reagent based assay relative to control; values are per cent of control
# Sequence of Serine/threonine-protein kinase pim-1 (Homo sapiens) (P11309 whole entry, looked up): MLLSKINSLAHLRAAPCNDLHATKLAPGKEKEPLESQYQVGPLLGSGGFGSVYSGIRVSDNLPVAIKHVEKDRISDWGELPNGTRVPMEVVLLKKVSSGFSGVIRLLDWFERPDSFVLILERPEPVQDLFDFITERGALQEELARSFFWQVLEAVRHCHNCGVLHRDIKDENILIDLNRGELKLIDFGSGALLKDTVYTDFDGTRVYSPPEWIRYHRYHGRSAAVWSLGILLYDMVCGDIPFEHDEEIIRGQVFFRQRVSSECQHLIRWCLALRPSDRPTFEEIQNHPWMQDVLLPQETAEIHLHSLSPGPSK
# Sequence of Serine/threonine-protein kinase PAK 5 (Homo sapiens) (Q9P286 whole entry, looked up): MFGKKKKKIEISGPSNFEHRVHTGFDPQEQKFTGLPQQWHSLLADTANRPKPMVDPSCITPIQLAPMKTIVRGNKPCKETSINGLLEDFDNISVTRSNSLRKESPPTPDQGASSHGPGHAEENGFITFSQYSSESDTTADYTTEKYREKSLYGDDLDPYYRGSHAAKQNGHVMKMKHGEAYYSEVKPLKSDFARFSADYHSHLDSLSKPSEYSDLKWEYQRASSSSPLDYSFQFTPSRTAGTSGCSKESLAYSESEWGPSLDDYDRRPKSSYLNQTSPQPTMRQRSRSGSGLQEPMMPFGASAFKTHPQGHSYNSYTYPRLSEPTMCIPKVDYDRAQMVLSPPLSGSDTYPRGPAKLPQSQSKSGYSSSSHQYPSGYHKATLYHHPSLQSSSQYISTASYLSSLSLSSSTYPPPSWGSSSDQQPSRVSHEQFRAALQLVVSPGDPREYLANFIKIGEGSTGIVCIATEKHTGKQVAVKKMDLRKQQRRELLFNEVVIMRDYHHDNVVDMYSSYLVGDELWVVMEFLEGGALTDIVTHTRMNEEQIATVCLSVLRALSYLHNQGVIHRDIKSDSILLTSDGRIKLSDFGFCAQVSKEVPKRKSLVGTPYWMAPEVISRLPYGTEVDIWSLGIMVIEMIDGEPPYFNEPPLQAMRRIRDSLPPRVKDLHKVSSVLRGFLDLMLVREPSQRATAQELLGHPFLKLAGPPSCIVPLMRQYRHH
SMILES,residual activity [1],residual activity [2],inhibition [3],residual activity [4],residual activity [5],inhibition [6],residual activity [7],inhibition [8],residual activity [9],residual activity [10]
C[C@@H](N)[C@H]1CC[C@H](C(=O)Nc2ccncc2)CC1,101%,90%,91%,79%,70%,73%,,,,
Cc1cncc2cccc(S(=O)(=O)N3CCCNC[C@@H]3C)c12,,,,,,,107%,51%,,
O=S(=O)(c1cccc2cnccc12)N1CCCNCC1 [FASUDIL],112%,120%,86%,51%,66%,73%,,,,
CCn1c(-c2nonc2N)nc2cnc(Oc3cccc(NC(=O)c4ccc(OCCN5CCOCC5)cc4)c3)cc21 [GSK-269962A],,,,,,,,,69%,31%
CC1=C(C(=O)Nc2cc3cn[nH]c3cc2F)C(c2ccc(C(F)(F)F)cc2)CC(=O)N1 (stereo not given),,,,,,,50%,51%,83%,89%
